# PubChem BioAssay
# The source made the active and inactive calls.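 How the source made its calls, unless noted: active means membrane potential signal rise above negative control mean plus 3 SD in both duplicates, also active in the earlier TRPC4 screen; inactive means the rest.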
# Molecular target: Short transient receptor potential channel 6 (Mus musculus) (UniProt Q61143)
# Experiment: TRPC6 blockade by TRPC4 inhibitor hits – cell-based, HEK293, membrane potential dye, duplicate, selectivity assay for TRPC4 inhibitor project, confirmation (AID 434948;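 active means active in primary screen and both duplicates, each dropping signal beyond three positive-control SD with fluorescence still positive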)
# Conditions: HEK293 TRPC6, membrane potential dye fluorescence, at 10 µM, stimulated with maximal-effect acetylcholine; active compounds read high
# Summary of the method: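 System: TRPC6-expressing HEK293 cells. Timing: dye 45 min RT, compound 110 s, agonist read 110 s. Measured by: kinetic fluorescence of membrane potential dye with 5 s baseline.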
# Short transient receptor potential channel 6 (Mus musculus), sequence (Q61143 whole entry, looked up): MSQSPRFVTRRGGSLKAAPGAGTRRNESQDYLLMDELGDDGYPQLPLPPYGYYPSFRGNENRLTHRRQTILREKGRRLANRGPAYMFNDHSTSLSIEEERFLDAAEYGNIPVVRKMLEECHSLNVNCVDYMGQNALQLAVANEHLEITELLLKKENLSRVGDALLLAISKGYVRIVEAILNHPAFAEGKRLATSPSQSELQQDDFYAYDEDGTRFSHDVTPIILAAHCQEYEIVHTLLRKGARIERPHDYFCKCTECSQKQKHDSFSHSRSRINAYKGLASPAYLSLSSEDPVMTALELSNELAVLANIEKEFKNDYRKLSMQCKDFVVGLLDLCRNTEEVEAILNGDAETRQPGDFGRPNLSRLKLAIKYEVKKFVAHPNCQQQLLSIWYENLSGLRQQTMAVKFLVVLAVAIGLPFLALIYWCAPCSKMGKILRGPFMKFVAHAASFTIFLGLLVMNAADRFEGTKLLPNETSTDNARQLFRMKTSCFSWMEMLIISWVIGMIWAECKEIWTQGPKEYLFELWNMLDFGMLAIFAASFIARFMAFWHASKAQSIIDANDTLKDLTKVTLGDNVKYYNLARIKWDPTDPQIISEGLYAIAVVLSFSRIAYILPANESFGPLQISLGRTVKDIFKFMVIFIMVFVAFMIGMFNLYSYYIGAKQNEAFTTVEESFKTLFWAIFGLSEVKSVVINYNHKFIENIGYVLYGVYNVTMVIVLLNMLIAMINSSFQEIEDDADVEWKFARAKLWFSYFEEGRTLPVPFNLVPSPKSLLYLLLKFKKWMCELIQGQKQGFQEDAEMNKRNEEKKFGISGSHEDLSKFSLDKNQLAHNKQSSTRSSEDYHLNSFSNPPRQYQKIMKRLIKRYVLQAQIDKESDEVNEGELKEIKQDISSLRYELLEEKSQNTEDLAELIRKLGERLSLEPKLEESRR
row,Compound,outcome
1,CC(C)c1ccc(NC(=S)N(C)CCc2ccccn2)cc1,inactive
2,CCN1CCN(c2ccc(S(=O)(=O)N3CCCCC3)cc2NC(=O)COc2ccccc2)CC1,inactive
3,COC(=O)c1ccccc1N=Nc1c(N)[nH][nH]c1=O,inactive
4,CCc1nc(NCCc2ccccn2)c2nnn(Cc3ccccc3F)c2n1,inactive
5,COC(=O)c1ccc(N2CCN(C)CC2)c(NC(=O)COc2ccccc2)c1,inactive
6,CCC1(c2ccc(F)cc2)NC(=O)N(CC(=O)c2cc(C)n(C3CC3)c2C)C1=O (stereo not given),inactive
7,CCOC(=O)C1(CC2CCCCO2)CCN(Cc2c(C)cc(C)cc2-n2cccn2)CC1 (stereo not given),inactive
8,Cc1ccc(Cl)cc1NC(=O)CNCC(c1ccccc1)N(C)C (stereo not given),inactive
9,CCOC(=O)C1(CCOc2ccccc2)CCN(Cc2ccc3c(c2)OCCO3)CC1,inactive
10,CCOc1ccccc1CN1CCNC(=O)C1CC(=O)N(C)CCc1ccccn1 (stereo not given),inactive
11,CN(CCc1ccccn1)C(=O)CC1C(=O)NCCN1Cc1ccccc1C(F)(F)F (stereo not given),inactive
12,Cc1ccc(C)c(OCCCCCn2ccnc2)c1,inactive
13,O=C(C1CCCN(Cc2ccccc2F)C1)N1CCc2ccccc2C1 (stereo not given),inactive
14,CCOC(=O)C1(CCCc2ccccc2)CCN(Cc2cn(CC)nc2C)CC1,inactive
15,NCCSc1c(-c2ccc(Cl)cc2)[nH]c2ccccc12,inactive
16,CN(C)CCCN(C(=O)c1ccc(C(=O)c2ccccc2)cc1)c1nc2ccc(F)cc2s1,inactive
17,COc1ccc(-c2nn(-c3ccccc3)cc2CNCc2cccnc2)c(F)c1,inactive
18,Cc1cc(Br)ccc1OCCn1ccnc1,inactive
19,C=CCn1c(CCNC(=O)C(C)(C)C)nc2ccccc21,inactive
20,Cc1cc(Cl)cc(C)c1OCCCCn1ccnc1,inactive

row,Compound,outcome
1,Cc1sc2nc(CSc3ccccc3)nc(NCCN(C)C)c2c1C,inactive
2,CCN1CCN(c2c(S(=O)(=O)c3ccc(C)c(C)c3)cnc3ccc(F)cc23)CC1,inactive
3,Cc1ccc(C)c(OCCCCn2ccnc2)c1,inactive
4,Cc1ccccc1NC(=S)NCCc1ccccn1,inactive
5,CN(C)C(CNC(=O)Cc1cccc(C(F)(F)F)c1)c1ccco1 (stereo not given),inactive
6,CCOc1ccccc1CN1CCNC(=O)C1CC(=O)NCCc1ccccn1 (stereo not given),inactive
7,CCOc1ccc2ncc(C(=O)c3ccc(OC)cc3)c(N3CCN(CC)CC3)c2c1,inactive
8,Cc1cc(NC(=O)CN2CCc3ccccc3C2)nc2c1c(=O)oc1ccccc12,inactive
9,Cc1ccccc1C(=O)NNC(=S)NC(=O)c1ccccc1,inactive
10,CCOC(=O)C1CCCN(C(c2ccccn2)c2c(C)[nH]c3ccccc23)C1 (stereo not given),inactive
11,COc1cc(/C=C/C(=O)c2ccc3c(c2)OCO3)cc(Cl)c1O,inactive
12,CN(C)C(CNC(=O)/C=C/c1cccc(Cl)c1)c1ccccc1 (stereo not given),inactive
13,COc1ccc(C(=O)NC(=S)NNC(=O)c2c(-c3ccccc3)noc2C)cc1,inactive
14,O=S(=O)(c1ccc(Cl)cc1)N1CCN2CCCC2C1 (stereo not given),inactive
15,Cc1ccc(-n2cc(CNCC3CC(=O)N(C4CC4)C3)c(-c3cccc(C)c3)n2)cc1 (stereo not given),inactive
16,CCCCCSc1nnc2c(n1)OC(c1cccn1C)N(C(C)=O)c1ccccc1-2 (stereo not given),inactive
17,CCCCC(c1nnnn1CC1CCCO1)N1CCN(c2nc3ccccc3s2)CC1 (stereo not given),inactive
18,CCN(CCCNS(=O)(=O)c1cc(-c2cc(C)no2)ccc1C)Cc1ccccc1,inactive
19,COc1ccc(-c2nc(CN3CCC(C(=O)NC4CCCC4)CC3)c(C)o2)cc1OC,inactive
20,CCN(CC)CCSc1nc2ccc(OC)cc2[nH]1,inactive

# Molecular target: Short transient receptor potential channel 6 (Mus musculus) (UniProt Q61143)
# Experiment: TRPC6 opening by TRPC4 activator hits – cell-based, HEK293, membrane potential dye, duplicate, selectivity assay for TRPC4 activator project, confirmation (AID 434950);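 on activation: 0% = buffer only wells and 100% = acetylcholine maximal-effect wells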
# Conditions: HEK293 TRPC6, membrane potential fluorescence, at 10 µM; activation: active compounds read high; outcome: activation
Compound,outcome,activation
CC(C)c1ccc(NC(=S)N(C)CCc2ccccn2)cc1,inactive,
CCN1CCN(c2ccc(S(=O)(=O)N3CCCCC3)cc2NC(=O)COc2ccccc2)CC1,inactive,
COC(=O)c1ccccc1N=Nc1c(N)[nH][nH]c1=O,inactive,
CCc1nc(NCCc2ccccn2)c2nnn(Cc3ccccc3F)c2n1,,49% (active)
COC(=O)c1ccc(N2CCN(C)CC2)c(NC(=O)COc2ccccc2)c1,inactive,
CCC1(c2ccc(F)cc2)NC(=O)N(CC(=O)c2cc(C)n(C3CC3)c2C)C1=O (stereo not given),inactive,
CCOC(=O)C1(CC2CCCCO2)CCN(Cc2c(C)cc(C)cc2-n2cccn2)CC1 (stereo not given),,62.5% (active)
Cc1ccc(Cl)cc1NC(=O)CNCC(c1ccccc1)N(C)C (stereo not given),,47.5% (active)
CCOC(=O)C1(CCOc2ccccc2)CCN(Cc2ccc3c(c2)OCCO3)CC1,,74.5% (active)
CCOc1ccccc1CN1CCNC(=O)C1CC(=O)N(C)CCc1ccccn1 (stereo not given),,27% (active)
CN(CCc1ccccn1)C(=O)CC1C(=O)NCCN1Cc1ccccc1C(F)(F)F (stereo not given),inactive,
Cc1ccc(C)c(OCCCCCn2ccnc2)c1,,49% (active)
O=C(C1CCCN(Cc2ccccc2F)C1)N1CCc2ccccc2C1 (stereo not given),,56.5% (active)
CCOC(=O)C1(CCCc2ccccc2)CCN(Cc2cn(CC)nc2C)CC1,,84% (active)
NCCSc1c(-c2ccc(Cl)cc2)[nH]c2ccccc12,inactive,
CN(C)CCCN(C(=O)c1ccc(C(=O)c2ccccc2)cc1)c1nc2ccc(F)cc2s1,inactive,
COc1ccc(-c2nn(-c3ccccc3)cc2CNCc2cccnc2)c(F)c1,inactive,
Cc1cc(Br)ccc1OCCn1ccnc1,,37.5% (active)
C=CCn1c(CCNC(=O)C(C)(C)C)nc2ccccc21,,37% (active)
Cc1cc(Cl)cc(C)c1OCCCCn1ccnc1,,42.5% (active)

Compound,outcome,activation
Cc1sc2nc(CSc3ccccc3)nc(NCCN(C)C)c2c1C,inactive,
CCN1CCN(c2c(S(=O)(=O)c3ccc(C)c(C)c3)cnc3ccc(F)cc23)CC1,,50% (active)
Cc1ccc(C)c(OCCCCn2ccnc2)c1,,58.5% (active)
Cc1ccccc1NC(=S)NCCc1ccccn1,inactive,
CN(C)C(CNC(=O)Cc1cccc(C(F)(F)F)c1)c1ccco1 (stereo not given),,29% (active)
CCOc1ccccc1CN1CCNC(=O)C1CC(=O)NCCc1ccccn1 (stereo not given),,23.5% (active)
CCOc1ccc2ncc(C(=O)c3ccc(OC)cc3)c(N3CCN(CC)CC3)c2c1,inactive,
Cc1cc(NC(=O)CN2CCc3ccccc3C2)nc2c1c(=O)oc1ccccc12,inactive,
Cc1ccccc1C(=O)NNC(=S)NC(=O)c1ccccc1,,43.5% (active)
CCOC(=O)C1CCCN(C(c2ccccn2)c2c(C)[nH]c3ccccc23)C1 (stereo not given),,31% (active)
COc1cc(/C=C/C(=O)c2ccc3c(c2)OCO3)cc(Cl)c1O,,427% (active)
CN(C)C(CNC(=O)/C=C/c1cccc(Cl)c1)c1ccccc1 (stereo not given),,49% (active)
COc1ccc(C(=O)NC(=S)NNC(=O)c2c(-c3ccccc3)noc2C)cc1,,28.5% (active)
O=S(=O)(c1ccc(Cl)cc1)N1CCN2CCCC2C1 (stereo not given),,27% (active)
Cc1ccc(-n2cc(CNCC3CC(=O)N(C4CC4)C3)c(-c3cccc(C)c3)n2)cc1 (stereo not given),,52.5% (active)
CCCCCSc1nnc2c(n1)OC(c1cccn1C)N(C(C)=O)c1ccccc1-2 (stereo not given),inactive,
CCCCC(c1nnnn1CC1CCCO1)N1CCN(c2nc3ccccc3s2)CC1 (stereo not given),,60.5% (active)
CCN(CCCNS(=O)(=O)c1cc(-c2cc(C)no2)ccc1C)Cc1ccccc1,,40.5% (active)
COc1ccc(-c2nc(CN3CCC(C(=O)NC4CCCC4)CC3)c(C)o2)cc1OC,,57% (active)
CCN(CC)CCSc1nc2ccc(OC)cc2[nH]1,inactive,
